KCNQ1 pot = human KCNQ1 channel potentiation or activation. P51787. CHO-K1 KCNQ1, thallium flux FluxOR fluorescence; active compounds read high. B-score at 10 µM. 0.35% of 310,000 active. AID 2648;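 active = fluorescence ratio B-score, a plate-corrected score, at least three library SD, with initial intensity B-score within 5 SD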
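Assay system: CHO-K1 cells stably expressing KCNQ1; Medium: assay buffer with matched DMSO; Also added: K+/Tl+ depolarizing stimulus; Dosing: single dose; Timing: dye 90 min, compound 20 min, room temperature; Measured by: kinetic FluxOR thallium fluorescence, 10-s 1-Hz baseline, 110-s post-stimulus read; Read-out: peak-minus-minimum fluorescence over initial fluorescence, negative-control normalized, B-scored.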
hERG protect = hERG (human) protection from proarrhythmic block. 0.51% of 310,000 active. CHO-hERG, FluxOR thallium flux, dofetilide IC70 present. activation (rescue from dofetilide block), less the hit threshold, % at 10 µM. Q12809. AID 1511;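 active = activation above the mean of controls blocked by dofetilide plus 5 SD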;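 note: thallium influx through hERG after potassium depolarization seen as dye fluorescence rise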
KCNQ1 block = inhibitors of human KCNQ1 potassium channel; CHO-K1 KCNQ1, FluxOR thallium flux fluorescence; active compounds read high; B-score at 10 µM; 1.3% of 310,000 active; AID 2642;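 active = compounds whose thallium flux B-score, printed positive for inhibition, exceeds three library SD while starting fluorescence stays within three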;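 note: channel opened by potassium depolarization with thallium stimulus after 20 min compound exposure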
KCNK3 inh = human KCNK3 channel inhibition, primary screen; CHO-KCNK3 thallium flux, FluxOR fluorescence; active compounds read low; B-score at 10 µM; 0.84% of 340,000 active;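 active = B-score under library mean minus 4 SD, starting fluorescence ratio at most library mean plus 5 SD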;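 note: more negative B-score means stronger inhibition of thallium flux through KCNK3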
Kir21 inh = blocks the mouse Kir2.1 inward-rectifier potassium channel; B-score at 10 µM; HEK293-Kir2.1, FluxOR thallium flux fluorescence; active compounds read low; AID 1672; 0.85% of 310,000 active;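 active = fluorescence ratio B-score at or below minus 3 SD of library scores, with starting-brightness B-score within 2 SD, cut at about -4.2 in these data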;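 note: channel flux triggered by added potassium and thallium sulfate stimulus; B-score of peak minus minimum fluorescence over baseline after thallium stimulus; more negative B-score means stronger Kir2.1 block with less thallium influx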
KCNK9 inh = blocks the human KCNK9 two-pore domain potassium channel | HEK293 KCNK9, FluxOR thallium flux fluorescence; active compounds read low | B-score at 10 µM | 1.2% of 310,000 active | AID 488922;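 active = ratio B-score over 3 SD below the library mean, with starting fluorescence within 5 SD of its mean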;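 note: negative B-score means less thallium flux so channel inhibition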
Target sequence (Q9NPC2 whole entry, looked up, the tested form may be a part): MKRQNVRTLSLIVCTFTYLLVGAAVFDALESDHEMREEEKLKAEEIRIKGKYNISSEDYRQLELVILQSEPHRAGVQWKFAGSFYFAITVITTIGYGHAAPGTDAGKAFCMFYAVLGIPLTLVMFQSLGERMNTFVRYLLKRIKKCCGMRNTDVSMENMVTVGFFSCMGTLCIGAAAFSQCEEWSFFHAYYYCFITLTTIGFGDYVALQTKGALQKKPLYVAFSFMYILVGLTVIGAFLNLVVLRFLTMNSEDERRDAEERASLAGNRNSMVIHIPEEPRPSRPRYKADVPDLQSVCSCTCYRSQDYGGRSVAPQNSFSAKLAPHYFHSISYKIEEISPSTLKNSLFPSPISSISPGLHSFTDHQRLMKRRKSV
* hit, by the source's call. An excerpt weighted towards active compounds, which were near 3.7% of everything screened.

Results for CCOC(=O)c1ccc(Nc2ncnc3ccc(C)cc23)cc1 ?
KCNQ1 pot: inactive; hERG protect: -9.4; KCNQ1 block: inactive; KCNK3 inh: inactive; Kir21 inh: -0.98; KCNK9 inh: inactive

Results for CCOc1ccc(S(=O)(=O)N2CCCC(C(=O)NC3CC3)C2)cc1Cl (stereo not drawn) ?
KCNQ1 pot: inactive; hERG protect: -3.5; KCNQ1 block: inactive; KCNK3 inh: inactive; Kir21 inh: 0.01; KCNK9 inh: inactive

How did Cc1cnc(C(=O)OCC(=O)Nc2ncc(Cl)cc2Cl)cn1 do in these assays?
KCNK3 inh: inactive

Results for N#Cc1ccc(-c2nnnn2-c2ccc3c(c2)OCO3)cc1 ?
KCNQ1 pot: inactive; hERG protect: 4.8*; KCNQ1 block: inactive; KCNK3 inh: inactive; Kir21 inh: -0.73; KCNK9 inh: inactive

How did COc1ccc(C(=O)NC(=S)NNC(=O)c2cccc(C)c2)cc1 do in these assays?
KCNQ1 pot: 62*; hERG protect: -4.7; KCNQ1 block: inactive; KCNK3 inh: inactive; Kir21 inh: 1.68; KCNK9 inh: inactive

How did COCCNC(=O)C(=O)N/N=C/c1ccc(C(=O)OC)cc1 do in these assays?
KCNQ1 pot: inactive; hERG protect: 14.0*; KCNQ1 block: inactive; KCNK3 inh: inactive; Kir21 inh: -0.09; KCNK9 inh: inactive

Results for O=C(Nc1cc(C(F)(F)F)ccc1Cl)C(Sc1nnc(-c2cccs2)o1)c1ccccc1 (stereo not drawn) ?
KCNQ1 pot: inactive; hERG protect: -13.4; KCNQ1 block: 6*; KCNK3 inh: inactive; Kir21 inh: -1.94; KCNK9 inh: inactive

What do the screens show for `CSc1nc2c(c(=O)[nH]1)C(c1ccc(Br)cc1)CC(=O)N2` (stereo not drawn)?
KCNQ1 pot: inactive; hERG protect: 11.1*; KCNQ1 block: inactive; KCNK3 inh: inactive; Kir21 inh: -0.12; KCNK9 inh: inactive

How did CSc1ncccc1C(=O)N1CCN(S(=O)(=O)c2ccccc2)CC1 do in these assays?
KCNQ1 pot: inactive; hERG protect: -0.7; KCNQ1 block: inactive; KCNK3 inh: inactive; Kir21 inh: -0.6; KCNK9 inh: inactive

How did O=C(COC(=O)c1cc(-c2cccs2)nn1-c1ccccc1)Nc1cccc([N+](=O)[O-])c1 do in these assays?
KCNQ1 pot: inactive; hERG protect: -8.3; KCNQ1 block: inactive; KCNK3 inh: inactive; Kir21 inh: -0.61; KCNK9 inh: -6.78*

Results for CCc1c2ccccc2nn1-c1ccccc1C(=O)C(C)=O ?
KCNQ1 pot: inactive; hERG protect: -2.3; KCNQ1 block: inactive; KCNK3 inh: inactive; Kir21 inh: -4.83*; KCNK9 inh: inactive

How did C=CCOc1ccc(/C=C/C(=O)OCc2csc(CC(=O)Nc3ccccc3C)n2)cc1 do in these assays?
KCNK3 inh: inactive

How did O=C(CCCOc1ccc(Br)cc1)NCCc1ccc(OC(F)F)cc1 do in these assays?
KCNQ1 pot: inactive; hERG protect: -11.3; KCNQ1 block: inactive; KCNK3 inh: inactive; Kir21 inh: -0.15; KCNK9 inh: inactive

How did C=C(C)Cn1cnc2c(oc3nc4c(cc32)CCCC4)c1=O do in these assays?
KCNQ1 pot: inactive; hERG protect: -3.8; KCNQ1 block: inactive; KCNK3 inh: inactive; Kir21 inh: 0.53; KCNK9 inh: inactive

How did CC(C)(C)OC(=O)N1CCC(C(=O)Nc2cccc(C(=O)N3CCCC3)c2)CC1 do in these assays?
KCNK3 inh: inactive

How did Cc1c(Cl)cccc1NC(=S)NCCc1ccc(C(F)(F)F)cc1 do in these assays?
KCNQ1 pot: inactive; hERG protect: -9.6; KCNQ1 block: 7*; KCNK3 inh: inactive; Kir21 inh: -0.05; KCNK9 inh: inactive

Results for Cc1ccc(S[C@@H](CCN2CC[C@H](C(C)(C)C)CCC2=O)c2ccccc2)cc1 ?
KCNQ1 pot: inactive; hERG protect: -5.7; KCNQ1 block: 7*; KCNK3 inh: inactive; Kir21 inh: -0.9; KCNK9 inh: inactive

What do the screens show for `Cc1ccc2c(CN(C)Cc3cccc(F)c3)cc(=O)oc2c1`?
KCNQ1 pot: inactive; hERG protect: -10.1; KCNQ1 block: inactive; KCNK3 inh: inactive; Kir21 inh: 0.95; KCNK9 inh: inactive

How did CN(C(=S)NC(=O)CCCOc1ccc(Cl)cc1Cl)c1ccccc1 do in these assays?
KCNQ1 pot: inactive; hERG protect: -15.8; KCNQ1 block: inactive; KCNK3 inh: inactive; Kir21 inh: -4.89*; KCNK9 inh: inactive
